Source: PubChem (Broad Institute)
KDM4C inh = blocks human GASC-1 (KDM4C) demethylase activity | Q9H3R0 | GST-KDM4C 2-372, H3K9me3 peptide, LANCE TR-FRET | inhibition, % at 12.5 µM | hit rate 0.15% among 96,000 | AID 720574;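 active means mean replicate inhibition above about 25%, with at least 55% of replicates also reaching it, limit read from the data, passing the limit was not always enough; inconclusive means only one of those two conditions met; inactive means neither condition met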
Target sequence (Q9H3R0 2-372 limits assumed): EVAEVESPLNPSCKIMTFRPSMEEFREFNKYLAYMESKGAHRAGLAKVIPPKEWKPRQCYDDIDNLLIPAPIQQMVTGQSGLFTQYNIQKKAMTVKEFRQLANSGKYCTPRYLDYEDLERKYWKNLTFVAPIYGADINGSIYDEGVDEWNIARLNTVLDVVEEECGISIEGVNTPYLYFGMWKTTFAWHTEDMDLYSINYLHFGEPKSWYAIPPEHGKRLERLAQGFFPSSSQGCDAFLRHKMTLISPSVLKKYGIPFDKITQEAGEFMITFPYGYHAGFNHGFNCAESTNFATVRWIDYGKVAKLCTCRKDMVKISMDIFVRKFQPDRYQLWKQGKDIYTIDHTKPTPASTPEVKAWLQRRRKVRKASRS
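System: N-terminal GST-fused human GASC-1 (KDM4C) fragment, residues 2-372 / Amount: 10 nM GST-KDM4C in enzyme reaction / Also added: H3K9me3 peptide with Fe(II)/2OG / Times: 30 min demethylation and 1 h detection at room temperature / Signal: LANCE TR-FRET / Read-out basis: Fall in 671/618 emission ratio as inhibition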
IDH1 R132H inh = inhibitors of human IDH1 R132H. inhibition, % at 10 µM. IDH1 R132H reductase, diaphorase/resazurin fluorescence, 60 min. hit rate 0.18% among 70,000. AID 624101; in the data active means inhibition above about 34%; inconclusive means no clear call, values can overlap the other calls; inactive means below about 11%
T cruzi growth-1 = blocks T. cruzi growth in NIH3T3 culture; T. cruzi beta-gal in NIH3T3, GalScreen luminescence, 90 h; inhibition, % at 8.34 µM; hit rate 5.9% among 77,000; AID 624255;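 active means mean inhibition above about 93%, with at least 55% of replicates each passing it, limit read from the data, passing the limit was not always enough; inconclusive means only one of those two conditions holds; inactive means neither condition holds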
T cruzi growth-2 = inhibitors of T. cruzi proliferation; shares compounds with T cruzi growth-1; T. cruzi beta-gal in NIH3T3, GalScreen luminescence, 90 h; inhibition, % at 8.35 µM; AID 651739; hit rate 72% among 5,600;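 active means mean replicate inhibition above about 95% and at least 55% of replicates individually reaching it, limit read from the data; inconclusive means only one of the two criteria is met; inactive means neither criterion is met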
T cruzi growth-3 = inhibitors of T. cruzi proliferation | T. cruzi beta-gal in NIH3T3, GalScreen luminescence, 90 h | shares compounds with T cruzi growth-1 | inhibition, % at 2.09 µM | hit rate 21% among 5,600;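 active means mean inhibition above about 95%, with at least 55% of replicates also reaching it, limit read from the data; inconclusive means meets just one of the two conditions; inactive means meets neither condition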
3T3 cytotox = kills mouse NIH/3T3 fibroblasts; cytotoxicity (signal decrease), % at 8.35 µM; hit rate 14% among 5,600; shares compounds with T cruzi growth-1; AID 651742; NIH/3T3 viability, CellTiter-Glo ATP luminescence, 90 h;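 active means mean signal decrease across replicates above about 35% based on untreated-well scatter, with enough replicates individually passing, limit read from the data; inconclusive means no rule stated though some were filed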
3T3 cytotox 2 = kills mouse NIH/3T3 fibroblasts; shares compounds with T cruzi growth-1; NIH/3T3 viability, CellTiter-Glo ATP luminescence, 90 h; inhibition, % at 24.9 µM; hit rate 56% among 5,600; AID 651744;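 active means mean loss of cell viability signal at or above a set limit, and enough replicates individually reaching it; inconclusive means meets only the mean limit or only the replicate share; inactive means meets neither condition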
Numbers stand for hits; - = inactive; ? = inconclusive; . = not tested or not shown. Shown is part of a subset that was picked to be rich in hits.

SMILES	KDM4C inh	IDH1 R132H inh	T cruzi growth-1	T cruzi growth-2	T cruzi growth-3	3T3 cytotox	3T3 cytotox 2
O=C(Nc1ccccc1F)N1CCCCN2[C@H](CO)[C@@H](c3ccc(C#Cc4ccccc4)cc3)[C@H]2C1	-	.	-	.	.	.	.
O=C(C[C@H]1CC[C@H]2[C@@H](COC[C@@H](O)CN2Cc2ccc3c(c2)OCO3)O1)Nc1ccc(-c2ccccc2)cc1	-	.	112.7	99.0	-	-	69.4
COc1ccc(NC(=O)N2CCCCN3[C@@H](CO)[C@H](c4ccc(C#Cc5ccccc5)cc4)[C@@H]3C2)cc1	.	.	-	.	.	.	.
CN(Cc1cccs1)C(=S)SCCO	.	-	.	.	.	.	.
CC(C)CC#Cc1ccc2c(c1)O[C@H](CN(C)C(=O)Cc1ccccc1)[C@H](C)CN([C@H](C)CO)S2(=O)=O	-	-	125	-	-	-	106
CC(=O)O[C@]1(C(C)=O)CC[C@H]2[C@@H]3C=C(Cl)C4=CC(=O)C5CC5[C@]4(C)[C@H]3CC[C@@]21C (stereo not given in full)	.	-	.	.	.	.	.
COc1ccc(C)cc1NC(=O)CN(c1ccc(F)c(Cl)c1)S(C)(=O)=O	.	-	.	.	.	.	.
C(=C\c1nn2c(Cn3cnc4ccccc43)nnc2s1)/c1ccccc1	.	-	.	.	.	.	.
COC(=O)CCSc1nc(SC)nc2sc3c(c12)CC(C)(C)OC3	.	-	.	.	.	.	.
C[C@@H]1CN([C@H](C)CO)S(=O)(=O)c2ccc(C#CC3CC3)cc2O[C@@H]1CN(C)C(=O)c1cccc(F)c1	-	-	.	.	.	.	.
C[C@@H]1CN([C@@H](C)CO)C(=O)Cc2cc(NS(=O)(=O)c3ccc(Cl)cc3)ccc2O[C@H]1CN(C)Cc1ccc2c(c1)OCO2	-	-	-	.	.	.	.
OC(CSc1nc2ccccc2s1)Cn1c2ccccc2c2ccccc21 (stereo not given)	.	-	.	.	.	.	.
COc1ccc(C#Cc2ccc([C@@H]3[C@@H](CO)N4CCCCN(C(=O)Nc5ccc(F)cc5)C[C@@H]34)cc2)cc1	-	.	112	102	106	-	104
CC(C)CC#Cc1ccc([C@@H]2[C@@H](CO)N3CCCCN(C(=O)Nc4ccccc4)C[C@H]23)cc1	-	.	?	-	-	59	106
COC(=O)c1cc(OC)c(OC)cc1NC(=S)N1CCC(C(N)=O)(N2CCCCC2)CC1	.	-	.	.	.	.	.
C[C@@H]1CN([C@H](C)CO)S(=O)(=O)c2ccc(-c3ccccc3F)cc2O[C@@H]1CN(C)Cc1cccnc1	-	-	-	.	.	.	.
C[C@H]1CCCCO[C@@H](CN(C)S(=O)(=O)c2ccccc2)[C@@H](C)CN([C@@H](C)CO)C(=O)c2cc(NS(=O)(=O)c3ccccc3)ccc2O1	-	-	-	.	.	.	.
CC(=O)c1cccc(NC(=O)CSc2ncnc3sc(C)c(C)c23)c1	.	-	.	.	.	.	.
C[C@H]1CN([C@@H](C)CO)C(=O)c2cc(NC(=O)Nc3cccc4ccccc34)ccc2O[C@H]1CN(C)Cc1ccc(Cl)c(Cl)c1	-	-	?	96	-	-	-
COc1ccc2c3c(n(C)c2c1)[C@H](CO)N(Cc1ccccc1F)CC31CN(C(=O)C2CCOCC2)C1	-	.	.	.	.	.	.
Cc1cc(C)c2oc(-c3cccc(NC(=O)COc4ccc(Cl)cc4)c3C)nc2c1	.	-	.	.	.	.	.
O=C(Nc1ccccc1F)N1CCCCN2[C@H](C1)[C@@H](c1ccc(C#Cc3cccnc3)cc1)[C@@H]2CO	-	.	104	106	-	-	65
CCCCCCCCCCCCC/C=C/C(O)C(CO)NC(C)=O (stereo not given)	.	-	.	.	.	.	.
NC(=S)Cc1c(Cl)sc2ccc(Cl)cc12	.	-	.	.	.	.	.
COc1cc(CO)cc(Cl)c1OCc1cccc(C(=O)O)c1	.	-	.	.	.	.	.
SMILES	KDM4C inh	IDH1 R132H inh	T cruzi growth-1	T cruzi growth-2	T cruzi growth-3	3T3 cytotox	3T3 cytotox 2
COc1ccc(OC)c(NC(=O)CSc2nnc(-c3ccccc3)n2-c2ccccc2)c1	.	-	.	.	.	.	.
O=C(c1ccc2c(c1)OCO2)N1CC[C@@H]2[C@H]1c1cc(C#Cc3ccccc3)ccc1N[C@@H]2CO	-	.	93.1	106.6	-	-	-
C[C@@H]1CN([C@H](C)CO)C(=O)c2cc(NC(=O)NC3CCCCC3)ccc2O[C@H]1CN(C)Cc1ccc(-c2ccccc2)cc1	-	.	105	104	-	-	-
CCCC#Cc1ccc([C@H]2[C@H]3CN(S(=O)(=O)c4ccccc4C)CCCCN3[C@H]2CO)cc1	-	.	-	.	.	.	.
FC(F)(F)c1ccnc(NCCNC(=S)NCc2ccco2)n1	.	-	.	.	.	.	.
CCC(C)c1ccc(NC(=O)CSc2nc3ncccc3[nH]2)cc1 (stereo not given)	.	-	.	.	.	.	.
CC1(C)Cc2c(sc3nc(SCC(=O)c4ccc(Cl)cc4)nc(N)c23)CS1	.	-	.	.	.	.	.
C[C@H]1CCCCO[C@@H](CN(C)Cc2ccc(C(F)(F)F)cc2)[C@@H](C)CN([C@@H](C)CO)C(=O)c2cc(NC(=O)Nc3cccc4ccccc34)ccc2O1	-	.	?	108	108	-	-
N#C[C@@H]1[C@H](c2ccc(C3=CCCCC3)cc2)[C@@H](CO)N1S(=O)(=O)c1cccc(F)c1	-	.	97.7	?	-	-	104.3
C[C@H](CO)N1C[C@H](C)[C@@H](CN(C)C(=O)CN(C)C)Oc2cc(C#CCN(C)C)ccc2S1(=O)=O	-	-	-	.	.	.	.
COC(=O)c1ccccc1NC(=O)C(C)NS(=O)(=O)c1ccc(F)cc1 (stereo not given)	.	-	.	.	.	.	.
C[C@H]1CN([C@@H](C)CO)C(=O)c2cccc(NC(=O)c3cnccn3)c2O[C@@H]1CN(C)Cc1ccc(Cl)c(Cl)c1	-	.	109	-	-	-	50
C[C@@H]1CN([C@H](C)CO)C(=O)c2cc(NC(=O)Nc3cccc4ccccc34)ccc2O[C@@H]1CN(C)Cc1ccc(Cl)c(Cl)c1	-	-	?	-	-	36	25
COc1ccc(NC(=O)CSc2nc(O)cc(=O)n2-c2ccc(C)cc2)cc1	.	-	.	.	.	.	.
COCC(=O)N1[C@@H]2c3ccc(/C=C/c4ccccc4)c(=O)n3C[C@H]1[C@H](CO)[C@H]2C(=O)N1CCCCC1	-	.	-	.	.	.	.
